From PubChem BioAssay AID588420 (The Scripps Research Institute Molecular Screening Center, 2011)
The source made the active and inactive calls.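 The calls were made as follows: active = IC50 at or below 1 µM; inactive = the rest.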

Molecular target: Protein-arginine deiminase type-4 (Homo sapiens) (UniProt Q9UM07)
Experiment: PAD4 enzyme inhibition potency, late-stage follow-up, biochemical, BAEE substrate, citrulline absorbance, 8-point 0-10 µM (AID 588420)
Conditions: recombinant PAD4, BAEE citrulline colorimetric absorbance
Summary of the method: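 Test system: recombinant PAD4 enzyme; Timing: 15 min preincubation plus 15 min reaction at 37 °C; Technique: absorbance at 540 nm; Repeats: duplicate measurements at every concentration.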

Chain of Protein-arginine deiminase type-4 (Homo sapiens) (Q9UM07 whole entry, looked up): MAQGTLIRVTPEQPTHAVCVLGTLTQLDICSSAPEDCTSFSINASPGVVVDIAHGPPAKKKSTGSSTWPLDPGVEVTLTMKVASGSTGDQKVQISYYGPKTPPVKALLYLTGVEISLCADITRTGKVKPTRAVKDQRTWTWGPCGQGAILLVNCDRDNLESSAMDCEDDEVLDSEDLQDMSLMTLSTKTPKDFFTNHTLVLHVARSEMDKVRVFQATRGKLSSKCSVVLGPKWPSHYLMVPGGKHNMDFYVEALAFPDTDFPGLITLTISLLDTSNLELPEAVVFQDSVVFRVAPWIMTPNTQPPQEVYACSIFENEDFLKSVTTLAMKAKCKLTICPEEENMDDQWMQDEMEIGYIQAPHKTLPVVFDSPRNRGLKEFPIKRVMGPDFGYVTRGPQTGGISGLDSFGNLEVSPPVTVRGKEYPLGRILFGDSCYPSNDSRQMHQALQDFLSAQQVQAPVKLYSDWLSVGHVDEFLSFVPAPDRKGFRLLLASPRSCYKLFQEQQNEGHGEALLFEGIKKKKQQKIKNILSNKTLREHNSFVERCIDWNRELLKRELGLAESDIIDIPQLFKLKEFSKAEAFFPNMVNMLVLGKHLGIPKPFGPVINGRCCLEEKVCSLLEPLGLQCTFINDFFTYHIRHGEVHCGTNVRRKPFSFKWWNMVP

Question: Which IC50 does the source give for `COC1=CC(=O)c2nc(C#N)ccc2C1=O` here?
Answer: inactive
